Values after ≈ are worked out from the molar mass of the structure shown. Active and inactive are the calls of the source. The rule behind the calls is not given here.

Data set [1] concerns Candida albicans. Nature of the data set: Antifungal activity against Candida albicans ATCC 90028 after 24 to 48 hrs by serial broth microdilution susceptibility test. The data set is classed as functional. The method in brief:
(§1)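 MIC determined by serial microdilution in microplates. Candida inocula were prepared in L-glutamine-deficient RPMI-1640 medium.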

Data set [2] concerns Staphylococcus aureus. Nature of the data set: Antibacterial activity against Staphylococcus aureus ATCC 25923 after 18 to 24 hrs by serial broth microdilution susceptibility test. The data set is classed as functional. The method in brief:
as §1

Data set [3] deals with Candida albicans. Description: Antifungal activity against Candida albicans ATCC 10231 assessed as increase in intracellular potassium release after 30 mins. It counts as functional, organism-based. The method in brief:
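Efflux of K+ from C. albicans cells was monitored continuously with a potassium-selective electrode. Release was expressed relative to a positive control, and EK50 was taken as the concentration releasing 50% of intracellular potassium.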

The nature of data set [4]: Toxicity in human erythrocytes assessed as hemolysis at 100 uM after 30 mins by spectrophotometry. It counts as cell-based, Erythrocyte. Particulars: read-out: Activity. The method in brief: (§2)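 Human erythrocytes suspended in PBS were exposed to lipopeptides at 0.001–0.4 mmol/l and hemolysis was measured.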
The subject of data set [5] is Pseudomonas aeruginosa. Nature of the data set: Antibacterial activity against Pseudomonas aeruginosa ATCC 27853 after 18 to 24 hrs by serial broth microdilution susceptibility test. The data set is classed as functional. The method in brief:
as §1

Data set [6] has as its system Candida albicans. Description: Antifungal activity against Candida albicans ATCC 10231 assessed as pseudohyphae formation at 120 uM after 6 hrs by calcofluor white and aniline blue staining-based fluorescence microscopy. It counts as functional, organism-based. In outline: (§3)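 C. albicans ATCC 10231 yeast cells were incubated with compound for 6 h, at up to 2×MIC. Chitin was stained with Calcofluor White and glucan with Aniline Blue, then cells were examined by fluorescence microscopy against untreated controls.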

For data set [7], the system named is Escherichia coli. Description: Antibacterial activity against Escherichia coli ATCC 25922 after 18 to 24 hrs by serial broth microdilution susceptibility test. The data set is classed as functional. In outline:
as §1

In data set [8] the test system is Bordetella bronchiseptica. Description: Antibacterial activity against Bordetella bronchiseptica ATCC 4617 after 18 to 24 hrs by serial broth microdilution susceptibility test. It counts as functional. In outline: as §1
Data set [9] concerns Candida albicans. Description: Inhibition of beta (1,3) glucan synthase in Candida albicans cell membrane using UDP-Glc as substrate assessed as aniline blue-glucan complex formation at 187 uM by microtiter-based fluorescence method. In outline:
(§4)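 β(1,3)-glucan synthase in the membrane fraction of C. albicans was assayed by a microtiter-based fluorescence method across a concentration range. Values are means of three independent experiments (SD); IC50 was determined.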

Data set [10] deals with Candida parapsilosis. Description: Antifungal activity against Candida parapsilosis ATCC 22019 after 24 to 48 hrs by serial broth microdilution susceptibility test. The data set is classed as functional. The conditions noted are these: Lodderomyces parapsilosis. In outline:
as §1

Data set [11] can be described thus: Toxicity in human erythrocytes assessed as hemolysis at 300 uM after 30 mins by spectrophotometry. It counts as cell-based, Erythrocyte. Particulars: read-out: Activity. The method in brief: as §2
Data set [12] concerns Escherichia coli. Description: Antibacterial activity against Escherichia coli ATCC BAA-198 after 18 to 24 hrs by serial broth microdilution susceptibility test. The data set is classed as functional. The method in brief:
as §1

Data set [13] has as its system Staphylococcus aureus. Nature of the data set: Antibacterial activity against Staphylococcus aureus ATCC 43300 after 18 to 24 hrs by serial broth microdilution susceptibility test. It counts as functional. In outline:
as §1

Data set [14] concerns Candida albicans. Nature of the data set: Antifungal activity against Candida albicans ATCC 10231 assessed as morphological changes at < 60 uM after 6 hrs by calcofluor white and aniline blue staining-based fluorescence microscopy. The data set is classed as functional, organism-based. The method in brief: as §3
In data set [15] the test system is Candida albicans. Nature of the data set: Inhibition of beta (1,3) glucan synthase in Candida albicans cell membrane using UDP-Glc as substrate assessed as aniline blue-glucan complex formation by microtiter-based fluorescence method. The method in brief: as §4
Data set [16] concerns Acinetobacter baumannii. Nature of the data set: Antibacterial activity against Acinetobacter baumannii ATCC 19606 after 18 to 24 hrs by serial broth microdilution susceptibility test. The data set is classed as functional. The conditions noted are these: ATCC 19606 = CIP 70.34 = JCM 6841. In outline: as §1
For data set [17], the system named is Pichia kudriavzevii. Nature of the data set: Antifungal activity against Candida krusei ATCC 6258 after 24 to 48 hrs by serial broth microdilution susceptibility test. It counts as functional. The method in brief: as §1
The test system of data set [18] is Klebsiella pneumoniae subsp. pneumoniae. Nature of the data set: Antibacterial activity against Klebsiella pneumoniae subsp. pneumoniae ATCC 13882 after 18 to 24 hrs by serial broth microdilution susceptibility test. It counts as functional. The method in brief: as §1

`CCCCCCCCNC(=O)[C@H](Cc1ccccc1)NC(=O)[C@H](CCCCNC(=O)[C@@H](N)CCCCNC(=O)OCc1ccccc1Cl)NC(=O)[C@@H](N)CCCCNC(=O)OCc1ccccc1Cl`: the MIC in [1] was 60 µM (≈ 59.9 µg/mL); in [2], 30 µM (≈ 29.9 µg/mL); in data set [5], 120 µM (≈ 120 µg/mL); in data set [7], 8 µM (≈ 7.98 µg/mL); in data set [8], 7 µM (≈ 6.99 µg/mL); in data set [10], 15 µM (≈ 15 µg/mL). Further, the MIC in data set [12] turned out to be 8 µM (≈ 7.98 µg/mL); in [13] it was 8 µM (≈ 7.98 µg/mL); in [16], 60 µM (≈ 59.9 µg/mL); in data set [17] it was 15 µM (≈ 15 µg/mL); in [18] it was 119 µM (≈ 119 µg/mL). For the same compound, in data set [3], the Activity entry was “Dose-dependent effect”. For the same compound, in data set [3] (Candida albicans, ATCC 10231, 0.5 h), the EC50 was 17 µM. Besides, the hemolysis at 0.5 h, 100 µM in data set [4] was 1%. Moreover, the result in data set [6] was Active. Also, the inhibition in data set [9] is 43%; in data set [15], “Dose-dependent effect”. In addition, in [11], the hemolysis at 0.5 h, 300 µM is 10%. Besides, the outcome in [14] was inactive.
